{
  "source": "ChEMBL document CHEMBL2417369",
  "about": "“Synthesis and evaluation of heteroaryl substituted diazaspirocycles as scaffolds to probe the ATP-binding site of protein kinases” (Bioorg Med Chem, 2013)",
  "key": {"[1]": {"target": "T1, Protein kinase C zeta type (Homo sapiens) (UniProt Q05513)", "T1 sequence (whole entry)": "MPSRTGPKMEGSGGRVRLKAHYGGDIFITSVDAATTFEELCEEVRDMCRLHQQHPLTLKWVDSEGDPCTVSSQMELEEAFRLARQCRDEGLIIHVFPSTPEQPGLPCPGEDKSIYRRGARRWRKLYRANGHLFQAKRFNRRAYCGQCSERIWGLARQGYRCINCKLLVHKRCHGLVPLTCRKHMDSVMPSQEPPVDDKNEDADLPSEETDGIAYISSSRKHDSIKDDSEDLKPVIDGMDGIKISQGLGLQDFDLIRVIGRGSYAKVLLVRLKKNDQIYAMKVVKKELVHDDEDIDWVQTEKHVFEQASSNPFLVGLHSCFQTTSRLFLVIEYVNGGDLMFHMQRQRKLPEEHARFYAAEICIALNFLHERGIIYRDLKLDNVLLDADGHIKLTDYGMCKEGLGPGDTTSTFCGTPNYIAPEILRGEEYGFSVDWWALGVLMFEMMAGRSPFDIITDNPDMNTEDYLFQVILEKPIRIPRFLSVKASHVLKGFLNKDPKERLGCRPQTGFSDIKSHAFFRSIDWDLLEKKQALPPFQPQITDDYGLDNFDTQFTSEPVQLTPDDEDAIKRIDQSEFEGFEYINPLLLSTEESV", "experiment": "Inhibition of PKCzeta (unknown origin) at 30 uM by microfluidic mobility shift assay relative to control", "method_in_brief": "(§1)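 Single-point screen against a 24-kinase panel in a commercial microfluidic assay format. Compounds were tested at 30 µM, with ATP at approximately the Km,[ATP] of each enzyme. H-89 was included on each assay plate as an internal control.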"}, "[2]": {"target": "AMP-activated protein kinase, AMPK (Homo sapiens) (UniProt P54646+O43741+P54619+Q9UGJ0+Q9Y478+Q13131+Q9UGI9)", "experiment": "Inhibition of AMPK (unknown origin) at 30 uM by microfluidic mobility shift assay relative to control", "format": "protein-complex assay", "method_in_brief": "(§2)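 Single-point screen at 30 µM test compound across a 24-kinase panel in a microfluidic assay format. ATP was set near each enzyme's Km,[ATP]. […] The pan-AGC inhibitor H-89 served as an internal control on every assay plate.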"}, "[3]": {"target": "Protein kinase C eta type (Homo sapiens) (UniProt P24723)", "sequence (P24723 whole entry)": "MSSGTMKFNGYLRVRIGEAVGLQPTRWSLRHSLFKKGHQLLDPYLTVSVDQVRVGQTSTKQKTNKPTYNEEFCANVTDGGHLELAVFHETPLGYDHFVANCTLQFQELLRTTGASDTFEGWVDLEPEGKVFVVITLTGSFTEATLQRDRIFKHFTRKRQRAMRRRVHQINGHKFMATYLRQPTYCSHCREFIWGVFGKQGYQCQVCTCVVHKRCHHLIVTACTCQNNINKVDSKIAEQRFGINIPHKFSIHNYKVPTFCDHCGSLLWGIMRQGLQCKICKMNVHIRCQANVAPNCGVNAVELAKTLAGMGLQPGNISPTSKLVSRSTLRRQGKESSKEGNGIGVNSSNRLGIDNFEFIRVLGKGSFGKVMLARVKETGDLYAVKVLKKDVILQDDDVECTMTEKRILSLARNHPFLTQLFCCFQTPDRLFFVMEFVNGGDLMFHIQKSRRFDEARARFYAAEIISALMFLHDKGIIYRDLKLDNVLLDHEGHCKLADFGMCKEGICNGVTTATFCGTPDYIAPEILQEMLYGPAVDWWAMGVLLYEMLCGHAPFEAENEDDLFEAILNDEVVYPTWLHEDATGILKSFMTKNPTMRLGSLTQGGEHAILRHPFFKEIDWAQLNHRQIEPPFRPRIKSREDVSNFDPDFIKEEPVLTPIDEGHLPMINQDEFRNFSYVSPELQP", "experiment": "Inhibition of PKCeta (unknown origin) at 30 uM by microfluidic mobility shift assay relative to control", "method_in_brief": "as §1"}, "[4]": {"target": "Protein kinase C delta type (Homo sapiens) (UniProt Q05655)", "sequence (Q05655 whole entry, looked up)": "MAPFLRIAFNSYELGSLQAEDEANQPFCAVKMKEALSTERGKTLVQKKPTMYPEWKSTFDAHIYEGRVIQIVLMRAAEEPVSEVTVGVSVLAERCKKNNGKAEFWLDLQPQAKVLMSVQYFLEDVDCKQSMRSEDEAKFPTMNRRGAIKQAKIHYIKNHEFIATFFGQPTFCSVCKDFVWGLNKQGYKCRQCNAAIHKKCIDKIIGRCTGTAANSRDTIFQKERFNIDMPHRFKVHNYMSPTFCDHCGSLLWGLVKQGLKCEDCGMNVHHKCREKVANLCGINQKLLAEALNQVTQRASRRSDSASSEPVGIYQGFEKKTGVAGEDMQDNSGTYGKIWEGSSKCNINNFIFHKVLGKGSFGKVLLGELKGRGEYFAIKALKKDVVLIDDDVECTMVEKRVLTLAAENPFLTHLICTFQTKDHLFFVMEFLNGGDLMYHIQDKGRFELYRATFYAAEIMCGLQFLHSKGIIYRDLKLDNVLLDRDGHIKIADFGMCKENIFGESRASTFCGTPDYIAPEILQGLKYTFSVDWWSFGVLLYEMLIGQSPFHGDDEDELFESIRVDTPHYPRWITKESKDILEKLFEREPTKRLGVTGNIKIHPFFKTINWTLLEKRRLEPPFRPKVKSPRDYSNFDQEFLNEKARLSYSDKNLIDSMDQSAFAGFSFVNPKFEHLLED", "experiment": "Inhibition of PKCdelta (unknown origin) at 30 uM by microfluidic mobility shift assay relative to control", "method_in_brief": "as §2"}, "[5]": {"system": "Tyrosine-protein kinase ABL1 (Homo sapiens), P00519 [T315I]", "experiment": "Inhibition of ABL T315I mutant (unknown origin) at 30 uM by microfluidic mobility shift assay relative to control", "format": "protein assay", "method_in_brief": "as §2"}, "[6]": {"target": "Vascular endothelial growth factor receptor 2 (Homo sapiens) (UniProt P35968)", "sequence (P35968 whole entry)": "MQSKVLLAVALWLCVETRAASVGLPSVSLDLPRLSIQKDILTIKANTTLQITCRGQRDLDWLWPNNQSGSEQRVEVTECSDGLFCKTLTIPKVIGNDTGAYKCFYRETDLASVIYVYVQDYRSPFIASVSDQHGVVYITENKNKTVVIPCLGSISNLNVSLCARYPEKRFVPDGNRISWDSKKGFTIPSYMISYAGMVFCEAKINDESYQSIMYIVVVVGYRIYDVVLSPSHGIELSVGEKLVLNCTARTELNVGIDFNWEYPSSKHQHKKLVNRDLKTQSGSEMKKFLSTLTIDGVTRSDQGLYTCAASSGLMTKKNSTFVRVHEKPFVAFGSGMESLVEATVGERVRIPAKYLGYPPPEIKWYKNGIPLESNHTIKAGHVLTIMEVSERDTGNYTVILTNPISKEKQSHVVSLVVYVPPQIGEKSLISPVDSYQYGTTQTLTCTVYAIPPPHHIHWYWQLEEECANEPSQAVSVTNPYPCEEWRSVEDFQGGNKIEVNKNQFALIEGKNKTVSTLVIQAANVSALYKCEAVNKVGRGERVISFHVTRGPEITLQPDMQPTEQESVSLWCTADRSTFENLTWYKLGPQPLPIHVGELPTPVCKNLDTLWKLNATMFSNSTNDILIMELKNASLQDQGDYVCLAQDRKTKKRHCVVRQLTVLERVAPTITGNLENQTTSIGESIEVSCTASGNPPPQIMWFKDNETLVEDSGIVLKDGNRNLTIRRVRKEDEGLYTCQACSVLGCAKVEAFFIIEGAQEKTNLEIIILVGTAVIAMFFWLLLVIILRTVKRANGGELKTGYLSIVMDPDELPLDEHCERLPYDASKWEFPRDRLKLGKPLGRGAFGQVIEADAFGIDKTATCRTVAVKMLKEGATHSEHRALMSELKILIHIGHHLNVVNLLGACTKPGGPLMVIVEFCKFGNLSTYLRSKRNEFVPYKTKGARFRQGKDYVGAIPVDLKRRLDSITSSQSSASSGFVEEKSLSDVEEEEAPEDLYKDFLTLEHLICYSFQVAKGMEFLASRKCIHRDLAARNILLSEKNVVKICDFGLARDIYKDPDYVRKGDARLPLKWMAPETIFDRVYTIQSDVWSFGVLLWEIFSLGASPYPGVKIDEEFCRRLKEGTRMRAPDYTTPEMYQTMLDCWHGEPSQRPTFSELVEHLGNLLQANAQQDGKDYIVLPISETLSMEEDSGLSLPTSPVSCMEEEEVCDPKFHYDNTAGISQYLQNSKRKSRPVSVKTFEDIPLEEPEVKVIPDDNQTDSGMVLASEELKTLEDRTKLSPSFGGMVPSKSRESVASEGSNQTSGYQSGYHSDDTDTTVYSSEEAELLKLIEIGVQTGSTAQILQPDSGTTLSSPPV", "experiment": "Inhibition of KDR (unknown origin) at 30 uM by microfluidic mobility shift assay relative to control", "method_in_brief": "as §2"}, "[7]": {"target": "T2, Cytoplasmic tyrosine-protein kinase BMX (Homo sapiens) (UniProt P51813)", "T2 sequence (whole entry)": "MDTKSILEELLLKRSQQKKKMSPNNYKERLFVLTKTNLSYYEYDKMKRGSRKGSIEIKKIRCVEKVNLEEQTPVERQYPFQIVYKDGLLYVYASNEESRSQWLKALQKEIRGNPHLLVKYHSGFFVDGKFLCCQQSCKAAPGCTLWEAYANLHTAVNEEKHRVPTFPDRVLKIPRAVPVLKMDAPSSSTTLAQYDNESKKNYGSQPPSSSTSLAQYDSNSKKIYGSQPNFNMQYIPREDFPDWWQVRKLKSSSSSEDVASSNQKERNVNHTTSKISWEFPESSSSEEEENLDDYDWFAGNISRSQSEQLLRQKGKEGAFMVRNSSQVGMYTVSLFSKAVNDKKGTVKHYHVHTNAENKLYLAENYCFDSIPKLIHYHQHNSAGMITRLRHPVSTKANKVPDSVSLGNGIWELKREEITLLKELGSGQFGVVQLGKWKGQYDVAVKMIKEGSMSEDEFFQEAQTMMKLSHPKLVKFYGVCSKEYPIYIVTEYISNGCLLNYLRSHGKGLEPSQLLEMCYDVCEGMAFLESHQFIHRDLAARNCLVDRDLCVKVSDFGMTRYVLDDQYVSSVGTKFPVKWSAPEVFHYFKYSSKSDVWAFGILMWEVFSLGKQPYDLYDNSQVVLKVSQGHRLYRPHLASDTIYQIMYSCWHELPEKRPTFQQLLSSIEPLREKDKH", "experiment": "Inhibition of BMX (unknown origin) at 30 uM by microfluidic mobility shift assay relative to control", "method_in_brief": "as §2"}, "[8]": {"target": "Protein kinase C beta type (Homo sapiens) (UniProt P05771)", "sequence (P05771 2-671 limits assumed)": "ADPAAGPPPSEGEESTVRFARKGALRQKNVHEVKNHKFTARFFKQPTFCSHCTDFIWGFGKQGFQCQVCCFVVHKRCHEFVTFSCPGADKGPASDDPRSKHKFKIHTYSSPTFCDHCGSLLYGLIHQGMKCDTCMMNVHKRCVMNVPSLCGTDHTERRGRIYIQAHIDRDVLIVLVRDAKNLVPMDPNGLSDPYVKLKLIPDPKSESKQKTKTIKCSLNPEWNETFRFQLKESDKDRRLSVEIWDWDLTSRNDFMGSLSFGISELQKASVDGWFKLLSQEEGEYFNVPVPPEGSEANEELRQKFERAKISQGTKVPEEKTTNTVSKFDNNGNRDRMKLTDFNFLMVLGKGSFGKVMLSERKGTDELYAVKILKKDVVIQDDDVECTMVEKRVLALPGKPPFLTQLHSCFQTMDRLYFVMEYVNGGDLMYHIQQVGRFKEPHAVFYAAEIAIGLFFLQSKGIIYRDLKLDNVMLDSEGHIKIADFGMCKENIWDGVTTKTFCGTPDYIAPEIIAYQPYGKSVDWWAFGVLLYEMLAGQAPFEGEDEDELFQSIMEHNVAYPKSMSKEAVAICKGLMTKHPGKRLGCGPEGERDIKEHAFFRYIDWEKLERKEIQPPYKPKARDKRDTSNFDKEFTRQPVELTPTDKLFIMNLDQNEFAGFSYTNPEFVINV", "experiment": "Inhibition of PKCbeta-2 (unknown origin) at 30 uM by microfluidic mobility shift assay relative to control", "method_in_brief": "as §2"}, "[9]": {"target": "Serine/threonine-protein kinase MARK2 (Homo sapiens) (UniProt Q7KZI7)", "sequence (Q7KZI7 whole entry)": "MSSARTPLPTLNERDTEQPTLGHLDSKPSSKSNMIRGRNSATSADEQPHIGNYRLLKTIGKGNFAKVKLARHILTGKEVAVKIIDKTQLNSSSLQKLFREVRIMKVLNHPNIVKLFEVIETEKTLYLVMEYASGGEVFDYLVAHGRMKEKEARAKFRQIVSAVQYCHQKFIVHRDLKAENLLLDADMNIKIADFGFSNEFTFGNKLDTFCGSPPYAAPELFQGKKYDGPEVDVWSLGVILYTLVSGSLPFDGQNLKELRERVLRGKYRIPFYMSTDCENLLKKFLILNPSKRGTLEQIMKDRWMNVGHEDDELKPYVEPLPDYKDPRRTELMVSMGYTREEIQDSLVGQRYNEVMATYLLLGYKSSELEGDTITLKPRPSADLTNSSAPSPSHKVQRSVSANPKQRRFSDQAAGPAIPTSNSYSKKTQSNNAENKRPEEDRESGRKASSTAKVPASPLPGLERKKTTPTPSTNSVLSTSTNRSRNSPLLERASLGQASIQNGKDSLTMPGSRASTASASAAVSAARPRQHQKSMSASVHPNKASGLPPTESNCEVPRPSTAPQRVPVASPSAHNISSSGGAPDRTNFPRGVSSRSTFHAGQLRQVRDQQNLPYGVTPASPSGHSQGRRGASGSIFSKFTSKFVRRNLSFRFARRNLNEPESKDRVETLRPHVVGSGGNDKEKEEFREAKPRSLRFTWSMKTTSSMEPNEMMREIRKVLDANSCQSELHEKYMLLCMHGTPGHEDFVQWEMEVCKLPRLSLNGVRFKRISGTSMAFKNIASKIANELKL", "experiment": "Inhibition of MARK2 (unknown origin) at 30 uM by microfluidic mobility shift assay relative to control", "method_in_brief": "as §2"}, "[10]": {"target": "Fibroblast growth factor receptor 3 (Homo sapiens) (UniProt P22607)", "experiment": "Inhibition of FGFR3 (unknown origin) at 30 uM by microfluidic mobility shift assay relative to control", "method_in_brief": "as §2"}, "[11]": {"target": "T3, Mitogen-activated protein kinase 12 (Homo sapiens) (UniProt P53778)", "T3 sequence (whole entry)": "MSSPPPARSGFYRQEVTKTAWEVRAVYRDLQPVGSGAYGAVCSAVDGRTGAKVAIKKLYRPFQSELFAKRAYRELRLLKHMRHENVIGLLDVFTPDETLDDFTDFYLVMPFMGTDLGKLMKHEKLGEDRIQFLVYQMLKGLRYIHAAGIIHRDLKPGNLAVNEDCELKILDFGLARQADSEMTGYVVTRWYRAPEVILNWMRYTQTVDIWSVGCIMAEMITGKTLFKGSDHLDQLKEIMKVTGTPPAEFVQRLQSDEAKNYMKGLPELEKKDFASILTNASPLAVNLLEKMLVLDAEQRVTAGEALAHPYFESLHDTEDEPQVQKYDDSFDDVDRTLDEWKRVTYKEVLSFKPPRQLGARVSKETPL", "experiment": "Inhibition of p38gamma (unknown origin) at 30 uM by microfluidic mobility shift assay relative to control", "method_in_brief": "as §1"}, "[12]": {"target": "Fibroblast growth factor receptor 4 (Homo sapiens) (UniProt P22455)", "sequence (P22455 22-802 limits assumed)": "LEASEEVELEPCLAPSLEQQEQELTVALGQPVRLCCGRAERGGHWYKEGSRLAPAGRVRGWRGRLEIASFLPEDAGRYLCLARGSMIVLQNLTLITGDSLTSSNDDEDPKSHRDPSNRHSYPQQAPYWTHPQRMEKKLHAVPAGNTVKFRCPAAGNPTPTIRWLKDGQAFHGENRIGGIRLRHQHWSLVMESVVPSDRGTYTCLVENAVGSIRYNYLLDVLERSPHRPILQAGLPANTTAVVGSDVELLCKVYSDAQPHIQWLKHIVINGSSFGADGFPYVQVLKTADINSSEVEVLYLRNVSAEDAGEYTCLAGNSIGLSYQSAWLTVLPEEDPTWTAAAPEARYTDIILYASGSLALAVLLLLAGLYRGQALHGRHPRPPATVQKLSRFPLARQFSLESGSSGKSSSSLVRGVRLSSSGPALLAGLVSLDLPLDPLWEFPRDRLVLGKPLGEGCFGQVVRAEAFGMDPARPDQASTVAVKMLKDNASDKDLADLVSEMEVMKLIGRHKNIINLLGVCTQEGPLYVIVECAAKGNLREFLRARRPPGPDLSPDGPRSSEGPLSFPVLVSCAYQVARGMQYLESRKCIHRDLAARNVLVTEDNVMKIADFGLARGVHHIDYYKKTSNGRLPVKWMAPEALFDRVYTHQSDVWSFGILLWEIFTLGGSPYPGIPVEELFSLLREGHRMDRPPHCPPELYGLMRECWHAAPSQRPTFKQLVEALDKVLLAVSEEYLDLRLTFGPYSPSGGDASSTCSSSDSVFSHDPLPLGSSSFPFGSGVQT", "experiment": "Inhibition of FGFR4 (unknown origin) at 30 uM by microfluidic mobility shift assay relative to control", "method_in_brief": "as §2"}, "[13]": {"target": "Mitogen-activated protein kinase 3 (Homo sapiens, UniProt P27361)", "experiment": "Inhibition of MAPK3 (unknown origin) at 30 uM by microfluidic mobility shift assay relative to control", "method_in_brief": "as §2"}, "[14]": {"system": "Fibroblast growth factor receptor 2 (Homo sapiens), P21802 [N549H]", "experiment": "Inhibition of FGFR2 N549H mutant (unknown origin) at 30 uM by microfluidic mobility shift assay relative to control", "method_in_brief": "as §2"}, "[15]": {"target": "Tyrosine-protein kinase SYK (Homo sapiens) (UniProt P43405)", "experiment": "Inhibition of SYK (unknown origin) at 30 uM by microfluidic mobility shift assay relative to control", "method_in_brief": "as §1"}},
  "data": [
    {"smiles": "c1ccc(CC2CCC3(CCN(c4ncnc5[nH]cnc45)CC3)NC2)cc1", "note": "(racemic)", "values": [
      {"measurement": "inhibition", "setting": "[1]", "result": 0, "unit": "%"},
      {"measurement": "inhibition", "setting": "[2]", "result": 70, "unit": "%"},
      {"measurement": "inhibition", "setting": "[3]", "result": 35, "unit": "%"},
      {"measurement": "inhibition", "setting": "[4]", "result": 27, "unit": "%"},
      {"measurement": "inhibition", "setting": "[5]", "result": 16, "unit": "%"},
      {"measurement": "inhibition", "setting": "[6]", "result": 31, "unit": "%"},
      {"measurement": "inhibition", "setting": "[7]", "result": 12, "unit": "%"},
      {"measurement": "inhibition", "setting": "[8]", "result": 13, "unit": "%"},
      {"measurement": "inhibition", "setting": "[9]", "result": 47, "unit": "%"},
      {"measurement": "inhibition", "setting": "[10]", "result": 10, "unit": "%"},
      {"measurement": "inhibition", "setting": "[11]", "result": 3, "unit": "%"},
      {"measurement": "inhibition", "setting": "[12]", "result": 7, "unit": "%"},
      {"measurement": "inhibition", "setting": "[13]", "result": 7, "unit": "%"},
      {"measurement": "inhibition", "setting": "[14]", "result": 15, "unit": "%"},
      {"measurement": "inhibition", "setting": "[15]", "result": 0, "unit": "%"}
    ]},
    {"smiles": "c1ccc(CC2CCNC3(CCN(c4ncnc5[nH]cnc45)CC3)C2)cc1", "note": "(racemic)", "values": [
      {"measurement": "inhibition", "setting": "[1]", "result": 0, "unit": "%"},
      {"measurement": "inhibition", "setting": "[2]", "result": 78, "unit": "%"},
      {"measurement": "inhibition", "setting": "[3]", "result": 71, "unit": "%"},
      {"measurement": "inhibition", "setting": "[4]", "result": 75, "unit": "%"},
      {"measurement": "inhibition", "setting": "[5]", "result": 17, "unit": "%"},
      {"measurement": "inhibition", "setting": "[6]", "result": 11, "unit": "%"},
      {"measurement": "inhibition", "setting": "[7]", "result": 8, "unit": "%"},
      {"measurement": "inhibition", "setting": "[8]", "result": 60, "unit": "%"},
      {"measurement": "inhibition", "setting": "[9]", "result": 60, "unit": "%"},
      {"measurement": "inhibition", "setting": "[10]", "result": 7, "unit": "%"},
      {"measurement": "inhibition", "setting": "[11]", "result": 11, "unit": "%"},
      {"measurement": "inhibition", "setting": "[12]", "result": 0, "unit": "%"},
      {"measurement": "inhibition", "setting": "[13]", "result": 9, "unit": "%"},
      {"measurement": "inhibition", "setting": "[14]", "result": 22, "unit": "%"},
      {"measurement": "inhibition", "setting": "[15]", "result": 8, "unit": "%"}
    ]},
    {"smiles": "c1ccc(C2CCNC3(CCN(c4ncnc5[nH]cnc45)CC3)C2)cc1", "note": "(racemic)", "values": [
      {"measurement": "inhibition", "setting": "[1]", "result": 0, "unit": "%"},
      {"measurement": "inhibition", "setting": "[2]", "result": 66, "unit": "%"},
      {"measurement": "inhibition", "setting": "[3]", "result": 61, "unit": "%"},
      {"measurement": "inhibition", "setting": "[4]", "result": 79, "unit": "%"},
      {"measurement": "inhibition", "setting": "[5]", "result": 14, "unit": "%"},
      {"measurement": "inhibition", "setting": "[6]", "result": 35, "unit": "%"},
      {"measurement": "inhibition", "setting": "[7]", "result": 0, "unit": "%"},
      {"measurement": "inhibition", "setting": "[8]", "result": 36, "unit": "%"},
      {"measurement": "inhibition", "setting": "[9]", "result": 72, "unit": "%"},
      {"measurement": "inhibition", "setting": "[10]", "result": 7, "unit": "%"},
      {"measurement": "inhibition", "setting": "[11]", "result": 6, "unit": "%"},
      {"measurement": "inhibition", "setting": "[12]", "result": 4, "unit": "%"},
      {"measurement": "inhibition", "setting": "[13]", "result": 13, "unit": "%"},
      {"measurement": "inhibition", "setting": "[14]", "result": 20, "unit": "%"},
      {"measurement": "inhibition", "setting": "[15]", "result": 24, "unit": "%"}
    ]}
  ]
}
